According to ChEMBL document CHEMBL1136934, “Synthesis of some novel organic nitrates and comparative in vitro study of their vasodilator profile” (J Med Chem, 2009):

How the values were obtained:
Aorta [1] = assay: Ratio of EC50 for vasodilatory activity in Wistar rat endothelium-denuded thoracic aortic ring in presence of chloral hydrate to EC50 for vasodilatory activity in Wistar rat endothelium-denuded thoracic aortic ring; type: functional
Aorta [2] = assay: Ratio of EC50 for vasodilatory activity in Wistar rat endothelium-denuded cross tolerant thoracic aortic ring preincubated with 0.55 mM GTN for 1 hr followed by washing to EC50 for vasodilatory activity in Wistar rat endothelium-denuded thoracic aortic ring; type: functional
Procedure, shortened: (§1)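 Endothelium-denuded helical rat aortic strips. After 1 h equilibration, strips were incubated in 0.55 mM GTN for 1 h, then washed extensively for 1 h. Cumulative concentration-response curves were then run on contracted strips. EC50 (µM, mean ± SE, n = 3-15) was compared with untreated strips.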

Aorta [3] = assay: Vasodilatory activity in Wistar rat endothelium-denuded thoracic aortic ring assessed as inhibition of phenylephrine-induced contraction drug treated 30 mins after 1 uM soluble guanylate cyclase heme site inhibitor ODQ treatment; type: functional, tissue-based; conditions: 0.5 h
Aorta [4] = assay: Vasodilatory activity in Wistar rat endothelium-denuded thoracic aortic ring assessed as inhibition of phenylephrine-induced contraction; type: functional, tissue-based
Procedure, shortened: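 Endothelium removed from rat aorta; three helically cut strips per aorta. Once agonist contraction plateaued, cumulative vasodilator concentrations were added. EC50 (µM) given as mean ± SE, n = 3-15.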

Aorta [5] = assay: Vasodilatory activity in Wistar rat endothelium-denuded thoracic aortic ring assessed as inhibition of phenylephrine-induced contraction drug treated 30 mins after ALDH2 inhibitor chloral hydrate treatment; type: functional, tissue-based; conditions: 0.5 h
Aorta [6] = assay: Vasodilatory activity in Wistar rat endothelium-denuded thoracic aortic ring assessed as inhibition of phenylephrine-induced contraction drug treated 30 mins after ALDH2 inhibitor benomyl treatment; type: functional, tissue-based; conditions: 0.5 h
Aorta [7] = assay: Ratio of EC50 for vasodilatory activity in Wistar rat endothelium-denuded thoracic aortic ring in presence of benomyl to EC50 for vasodilatory activity in Wistar rat endothelium-denuded thoracic aortic ring; type: functional
Aorta [8] = assay: Vasodilatory activity in Wistar rat endothelium-denuded cross tolerant thoracic aortic ring assessed as inhibition of phenylephrine-induced contraction preincubated with 0.55 mM GTN for 1 hr followed by washing; type: functional, tissue-based; procedure, shortened: as §1

| Structure (SMILES) | Ratio EC50 (Aorta [1]) | Ratio EC50 (Aorta [2]) | EC50 (Aorta [3]) | EC50 (Aorta [4]) | EC50 (Aorta [5]) | EC50 (Aorta [6]) | Ratio EC50 (Aorta [7]) | EC50 (Aorta [8]) |
| --- | --- | --- | --- | --- | --- | --- | --- | --- |
| O=[N+]([O-])OC[C@@H](CCc1ccccc1)O[N+](=O)[O-] | 5.5 | 33 | 29000 nM | 49 nM | 270 nM | 120 nM | 2.4 | 1600 nM |
| O=[N+]([O-])OC[C@@H](Cc1ccccc1)O[N+](=O)[O-] | 19 | 102 | > 100000 nM | 63 nM | 1200 nM | 630 nM | 10 | 6400 nM |
| O=[N+]([O-])OCCCCc1ccccc1 | 7.3 | 30 | 66000 nM | 150 nM | 1100 nM | 510 nM | 3.4 | 4500 nM |
| O=[N+]([O-])OC[C@H](Cc1ccccc1)O[N+](=O)[O-] | 20 | 100 | > 100000 nM | 61 nM | 1200 nM | 600 nM | 9.8 | 6100 nM |
| O=[N+]([O-])OCCCc1ccccc1 | 19 | 125 | > 100000 nM | 160 nM | 3000 nM | 1500 nM | 9.4 | 20000 nM |
| O=[N+]([O-])OC[C@H](CCc1ccccc1)O[N+](=O)[O-] | 7.6 | 49 | 30000 nM | 49 nM | 370 nM | 160 nM | 3.3 | 2400 nM |
| O=[N+]([O-])OCC(CO[N+](=O)[O-])O[N+](=O)[O-] [NITROGLYCERIN] | 32 | 152 | > 100000 nM | 29 nM | 940 nM | 420 nM | 14 | 4400 nM |
